We go through 15 compounds from ChEMBL document CHEMBL2384954, “Benzofuran-, benzothiophene-, indazole- and benzisoxazole-quinones: excellent substrates for NAD(P)H:quinone oxidoreductase 1” (Bioorg Med Chem, 2013).

In test [1] the target is NAD(P)H dehydrogenase [quinone] 1 (Homo sapiens) (UniProt P15559). The test is described as follows: Activity at human recombinant NQO1 assessed as average rate of irreversible NADH oxidation after 30 to 40 mins by HPLC analysis. Put shortly:
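Recombinant human NQO1 incubated with 50 µM quinone and 200 µM NADH in 25 mM Tris-HCl pH 7.4, 30–40 min at 22 °C. Reverse-phase C18 HPLC with methanol/10 mM potassium phosphate pH 6.0 gradient; NADH oxidation quantified at 340 nm. Average rate expressed as µmol NADH oxidized/min/mg NQO1.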

Test [2] shares this target. The test is described as follows: Activity at human recombinant NQO1 assessed as initial rate of cytochrome c reduction during the first 0 to 30 s by spectrophotometry.

Sequence of NAD(P)H dehydrogenase [quinone] 1 (Homo sapiens) (P15559 whole entry): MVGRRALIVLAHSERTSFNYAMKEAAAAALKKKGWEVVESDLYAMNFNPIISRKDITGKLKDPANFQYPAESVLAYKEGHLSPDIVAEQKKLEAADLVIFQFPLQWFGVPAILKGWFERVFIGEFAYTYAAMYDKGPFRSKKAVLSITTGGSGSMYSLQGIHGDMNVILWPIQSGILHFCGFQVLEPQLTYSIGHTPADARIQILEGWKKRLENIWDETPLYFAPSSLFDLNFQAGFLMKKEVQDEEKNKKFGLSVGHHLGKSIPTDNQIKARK

Consider `COC1=CC(=O)c2sc(CO)cc2C1=O`, for which the results for the Activity in test [1] and in test [2] were 63.8 µmol/min/mg and 927 µmol/min/mg, respectively.
For `COC1=CC(=O)c2sc(COC(C)=O)cc2C1=O`, in that order: 24.5 µmol/min/mg and 900 µmol/min/mg.
With `COC1=CC(=O)c2sc(C)c(CO)c2C1=O`, the Activity in test [2] came out at 236 µmol/min/mg.
`COC1=CC(=O)c2oc(CO)c(C)c2C1=O`: the figures for the Activity in test [1] and in test [2] were 80.8 µmol/min/mg and 1020 µmol/min/mg, respectively.
As for `COC1=CC(=O)c2onc(C)c2C1=O`, the Activity in test [1] came out at 27.6 µmol/min/mg; in test [2] it was 290 µmol/min/mg.
`COC(=O)c1cc2c(s1)C(=O)C=C(OC)C2=O`: the Activity in test [1] turned out to be 53.9 µmol/min/mg; in test [2] it was 555 µmol/min/mg.
For `COC1=CC(=O)c2c(c(C)nn2C)C1=O`, the Activity in test [1] was 19.6 µmol/min/mg; in test [2], 55.3 µmol/min/mg.
For `COC1=CC(=O)c2sc(C=O)cc2C1=O`, in that order: 27.4 µmol/min/mg and 897 µmol/min/mg.
For `COC1=CC(=O)c2c(c(CO)nn2C)C1=O`, in that order: 38.1 µmol/min/mg and 247 µmol/min/mg.
Consider `COC1=CC(=O)c2sc(CO)c(C)c2C1=O`, for which the Activity in test [2] is 468 µmol/min/mg.
Regarding `COC1=CC(=O)c2sc(C)cc2C1=O`, the Activity in test [1] stood at 5.51 µmol/min/mg; in test [2] it was 553 µmol/min/mg.
For the compound `CC1=CC(=O)c2ccccc2C1=O`, in test [2], the Activity stood at 1220 µmol/min/mg.
For `COC1=CC(=O)c2c(c(C)c(CO)n2C)C1=O`, in test [1], the Activity was 2.49 µmol/min/mg.
For the compound `COC1=CC(=O)c2oc(C)c(C(C)O)c2C1=O` (stereo not given), the Activity in test [1] is 87.9 µmol/min/mg; in test [2], 585 µmol/min/mg.
For `COC1=CC(=O)c2c(c(CO)c(C)n2C)C1=O`, the Activity in test [1] was 1.25 µmol/min/mg.
